Source: PubChem BioAssay
TbMetRS inhib – blocks T. brucei methionyl-tRNA synthetase activity; AID 624268; 360,000 tested, 0.4% active; inhibition, % at 11.9 µM; purified T. brucei MetRS, ATP depletion, Kinase-Glo luminescence;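 active means inhibition above a per-plate cutoff of the control wells' mean inhibition plus 3 SD, cut at about 5.5% in these data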;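 further: 0% = DMSO wells median and 100% = median of wells with control inhibitor compound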
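Test system – parasite MetRS enzyme · Reagent – substrates ATP, L-methionine and bulk Escherichia coli tRNA · Doses – 11.9 µM compound single dose, 0.9% DMSO · Times – 15 min enzyme-compound preincubation, 2 h reaction, 10 min detection, 25 °C · Signal – Kinase-Glo luminescence, ATP depletion format · Controls – DMSO-only wells as low control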
PHOSPHO1 inh – PHOSPHO1 (human) inhibition. Q8TCT1. recombinant PHOSPHO1, absorbance phosphatase assay. inhibition, % at 13.3 µM. 290,000 tested, 1.1% active. AID 1565; in the data active means inhibition above about 60%
Target sequence (Q8TCT1 whole entry, looked up): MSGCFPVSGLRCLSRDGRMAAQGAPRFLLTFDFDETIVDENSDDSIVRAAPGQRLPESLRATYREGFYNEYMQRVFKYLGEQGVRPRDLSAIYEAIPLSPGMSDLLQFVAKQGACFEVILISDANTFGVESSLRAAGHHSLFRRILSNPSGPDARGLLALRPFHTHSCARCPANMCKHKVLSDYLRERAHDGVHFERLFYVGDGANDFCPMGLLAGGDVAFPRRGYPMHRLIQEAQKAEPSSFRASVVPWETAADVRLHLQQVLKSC
A3A deaminase – inhibitors of human APOBEC3A DNA deaminase | 330,000 tested, 0.41% active | inhibition, % at 20 µM | recombinant A3A, FAM/TAMRA ssDNA deamination fluorescence | P31941 | AID 493011;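 active means at least 40% inhibition at 20 µM here, with at most 30% in a related deaminase screen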;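 further: plate controls were A3A with DMSO for no effect and wells lacking A3A enzyme for full effect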
Target sequence (P31941 whole entry, looked up): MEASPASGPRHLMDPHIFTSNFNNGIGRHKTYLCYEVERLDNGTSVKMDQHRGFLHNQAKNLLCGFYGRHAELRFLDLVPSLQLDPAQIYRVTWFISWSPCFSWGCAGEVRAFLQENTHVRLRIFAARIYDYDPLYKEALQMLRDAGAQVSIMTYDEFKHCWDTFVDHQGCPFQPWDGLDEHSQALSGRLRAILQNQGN
p-CIP stab down – p/CIP protein destabilization; F442A p/CIP-EGFP cells, EGFP fluorescence, 16 h; decrease of EGFP signal, % at 10 µM; 290,000 tested, 0.01% active;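 active means EGFP signal decrease of at least 30% at 10 µM or well 3 SD below plate mean, unless failing retest; inactive means the rest, including hits failing retest or dose response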
A3G deaminase – APOBEC3G (human) deaminase inhibition; recombinant A3G, ssDNA deamination FAM/TAMRA fluorescence; inhibition, % at 20 µM; 330,000 tested, 0.28% active; AID 493012;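 active means inhibition of at least 40% at 20 µM, with no more than 30% in the related APOBEC3A deaminase screen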;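 further: plate controls were DMSO wells with A3G for no effect and wells lacking A3G enzyme for full effect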
TbMetRS confirm – Trypanosoma brucei MetRS inhibition confirmed; shares compounds with TbMetRS inhib; T. brucei MetRS enzyme, luminescence (ATP depletion); inhibition, % at 11.9 µM; 1,400 tested, 93% active; AID 624412; in the data active means inhibition above about 7%
Jurkat tox – counter-screen for T. brucei MetRS inhibitors: Jurkat cell cytotoxicity; 1,400 tested, 12% active; AID 624413; shares compounds with TbMetRS inhib; inhibition, % at 8.3 µM; Jurkat cells viability, ATP luminescence; in the data active means inhibition above about 15%;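 further: 0% = vehicle and 100% = reference inhibitor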
TbMetRS FP orth – T. brucei MetRS inhibition, orthogonal assay. shares compounds with TbMetRS inhib. purified T. brucei MetRS, fluorescence polarization. inhibition, % at 11.9 µM. 1,400 tested, 44% active. AID 651607; in the data active means inhibition above about 17%;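 further: 0% = vehicle wells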
Starred values were filed as active, the others as inactive; · = not tested or not shown. This is a sample that favours compounds with a hit; in the whole collection about 1.8% have one here.

SMILES	TbMetRS inhib	PHOSPHO1 inh	A3A deaminase	p-CIP stab down	A3G deaminase	TbMetRS confirm	Jurkat tox	TbMetRS FP orth
CCN(CC)c1ccc(NC(=O)c2ccccc2Br)cc1S(=O)(=O)Nc1ccccc1OC	-1	-7	6	-22	34	·	·	·
c1ccc2c3c([nH]c2c1)-c1[nH]ncc1CC3	16*	39	-3	-2	1	19*	2	22*
O=C(NCCO)C(O)C(O)C(=O)NCCO (stereo not given)	0	45	0	1	-3	·	·	·
Cc1ccc(NC(=O)C=NOCC(=O)Nc2cc(C)cc(C)c2)cc1	24*	·	-2	·	-4	58*	-4	41*
CC(C)(NC(=O)c1cc(Cl)c2ccccc2c1O)C(=O)O	-1	-3	3	14	4	·	·	·
O=C(CSc1cccc2cccnc12)N/N=C/c1ccc(O)cc1	-1	32	6	-13	0	·	·	·
CCOC(=O)c1c(N)sc(-c2ccccc2)c1C	0	-4	3	-28	31	·	·	·
O=C1CC(SCCc2nc3ccccc3[nH]2)C(=O)N1c1ccc(F)c(Cl)c1 (stereo not given)	33*	·	6	·	19	54*	1	30*
C=CCc1c(C)nc(SCc2ccccc2)[nH]c1=O	1	45	-5	8	-4	·	·	·
CCCCCCCCNc1ncnc2ccccc12	11*	0	1	-11	-4	25*	46*	8
O=S(=O)(c1ccc(Br)cc1)N1CCN=C1SCc1cccc(F)c1	0	27	-1	-14	-3	·	·	·
COCCNC(=O)CSc1ccc(-c2nc3ccccc3[nH]2)cn1	11*	50	-5	-14	-3	19*	2	0
Clc1ccc(OCCSCc2nc3ccccc3[nH]2)cc1	58*	69*	-6	-8	-12	73*	5	48*
CCCn1c(=O)c2ccccc2n2c(SCC(=O)c3ccccc3)nnc12	0	-3	-6	1	0	·	·	·
CCOC(=O)C1(C(C)(C)CC)CC(CSc2nc3ccccc3[nH]2)OC1=O (stereo not given)	5.7*	-6	-4	6	-13	15*	8	8
CC(C)(C)c1ccc(C(=O)NNC(=S)NCc2ccco2)cc1	-1	-50	-5	-3	-5	·	·	·
Cc1nccn1CC(O)COc1ccc(Cl)cc1Cl (stereo not given)	9.5*	40	-2	-9	-6	11*	8	-2
Cc1[nH]c2ccccc2c1C(=O)C(=O)N1CCN(c2ccccc2Cl)CC1	9.0*	23	-3	-21	-3	28*	-4	15
CC1CCC(NC(=O)c2ccc(-n3cncn3)c([N+](=O)[O-])c2)CC1 (stereo not given)	12*	·	-3	·	-8	52*	-4	24*
CCOc1cc(/C=N\n2nnnc2N)ccc1O	1	24	-3	-16	-7	·	·	·
CNc1c(NS(=O)(=O)c2cc(Cl)ccc2OC)c(=O)oc2ccccc12	0	43	-2	-18	-4	·	·	·
COc1cc(NC(=O)c2cccc3c2C(=O)N(C2CCCCC2)C3)cc(OC)c1OC	-1	38	5	-13	5	·	·	·
Cc1[nH]c2ccccc2c1/C=N/Nc1nc2ccccc2[nH]1	8.3*	3	-5	-31	0	29*	9	30*
Cc1ccc(SCc2nc3ccccc3[nH]2)cc1	4	28	2	-11	-3	·	·	·
O=C(COC(=O)C1CCN(c2ccc(C(F)(F)F)cn2)CC1)Nc1cccc(F)c1	6.0*	·	25	·	20	19*	0	6
SMILES	TbMetRS inhib	PHOSPHO1 inh	A3A deaminase	p-CIP stab down	A3G deaminase	TbMetRS confirm	Jurkat tox	TbMetRS FP orth
CCCNC(=O)C12CCC(C)(C(=O)C1Br)C2(C)C (stereo not given)	0	-2	-5	-5	-12	·	·	·
CCCCCCC(=O)Nc1nc(C)c(-c2csc(Nc3cc(Cl)ccc3C)n2)s1	0	-79	2	-9	24	·	·	·
COc1ccc(-c2cc(=O)n(CCC#N)[nH]2)cc1	16*	-15	-2	-5	-2	2	2	4
Cc1ccccc1OCC(=O)NCCCNC(=O)c1cccnc1	0	12	-3	-3	-10	·	·	·
C[C@@H]1CCCCO[C@@H](CN(C)S(=O)(=O)c2ccccc2)[C@@H](C)CN([C@H](C)CO)C(=O)c2cc(N(C)C)ccc2O1	-1	·	·	·	·	·	·	·
NS(=O)(=O)c1ccc(NC(=S)NCc2cccc(Cl)c2)cc1	17*	-1	-2	-4	-6	36*	29*	12
Cc1ccc2nc(-c3ccccc3)c(CC(=O)O)c(C(=O)O)c2c1	0	37	2	-16	-8	·	·	·
CCOC(=O)c1c(N)n(CCOC(=O)c2cccs2)c2nc3ccccc3nc12	7.3*	2	5	-13	2	5.7*	6	2
Cn1ncc([N+](=O)[O-])c1C(=O)N1CCOCC1	-1	38	-5	-17	-4	·	·	·
Clc1ccc(SCCCCN2CCNCC2)cc1	0	0	3	-11	-4	·	·	·
C=CCNC(=S)NNC(=O)c1cc(C)nc2ccccc12	-1	-5	-4	-6	-3	·	·	·
COc1ccc(Cl)cc1Nc1nc(-c2sc(NC(=O)C(C)(C)C)nc2C)cs1	1	101*	-3	-2	7	·	·	·
Cc1ccc(-c2nnc(NCc3nc4ccccc4[nH]3)c3ccccc23)cc1S(=O)(=O)N(C)C	13*	2	2	-4	-8	24*	4	16
Clc1ccc(SCc2nc3ccccc3[nH]2)cc1	17*	8	0	-28	-3	30*	8	13
Oc1c(C(c2ccccc2Cl)N2CCCC2)ccc2cccnc12 (stereo not given)	0	1	5	-12	-4	·	·	·
C=CCSC1=N/C(=C\c2cc(OCC)c(OC(C)=O)c([N+](=O)[O-])c2)C(=O)S1	1	7	8	-14	1	·	·	·
COc1ccc(CCNC(=O)CCc2nc3ccccc3[nH]2)cc1OC	8.3*	36	-2	9	-6	11*	2	6
COc1cccc(/C(O)=C/c2nc3ccc(C(=O)NCCc4ccc(Cl)cc4)cc3[nH]c2=O)c1	-1	-11	·	0	·	·	·	·
